# Assay results of several laboratories.
# Each line is one published result; the experiments were not run side by side.
# Target: Serine/threonine-protein kinase pim-1 (PIM1, Homo sapiens, UniProt P11309)
Compound,test,conditions,quantity,result
N#CC1(c2ccccn2)CCN(Cc2cc(C(=O)O)c(=O)n3ccccc23)CC1,"cell-free assay, competition with immobilised ligand",1 µM,remaining binding,99%
O=c1[nH]c2ccccc2n1C1CCN(Cc2ccc(-c3[nH]c4cc5ncnc5cc4nc3-c3ccccc3)cc2)CC1,cell-free assay,0.5 µM,remaining signal,106%
COc1ncccc1-c1cnn2ccc(N3CCN(C(=O)OC(C)C)CC3)nc12,"binding, competition with immobilised ligand",1 µM,remaining binding,100%
Cc1nn(C)cc1-c1nc2c(N3CCN(Cc4ccc(Cl)cc4)CC3)c(Cl)cnc2[nH]1,"binding, competition with immobilised ligand",1 µM,remaining binding,100%
Cn1cc(-c2cc(F)cc(N3CCn4c(cc5c4CCCC5)C3=O)c2CO)cc(Nc2ccc(N3CCN(C4COC4)CC3)cn2)c1=O,"enzyme activity, inhibitor",0.1 µM,inhibition,11%
Cn1cncc1[C@@](O)(COc1ccc(C#N)cc1-c1ccc(OC(F)(F)F)cc1)c1ccc(C#N)cc1,"cell-free assay, competition with immobilised ligand",1 µM,remaining binding,100%
CC(C)(C)c1cc(C=C(C#N)C#N)cc(Br)c1O,"enzyme activity, inhibitor",0.5 µM,remaining activity,94.7%
Cn1cc(-c2cccc(N3CCc4c(sc5c4CC(C)(C)C5)C3=O)c2CO)cc(Nc2ccncn2)c1=O,"enzyme activity, inhibitor",1 µM,inhibition,2%
